# SENP8 block-1: SENP8 protease inhibitors, primary screen, biochemical, luminescence. AID 2540, 2010. 330,000 compounds, 1.2% hits. purified SENP8, Z-RLRGG-aminoluciferin cleavage. inhibition, % at 10 µM; in the data active means inhibition above about 50%
# SENP8 block-2: human SENP8 protease inhibitors, primary screen, biochemical, fluorescence, Nedd8 protein substrate, uHTS | AID 602440, 2012 | inhibition, % at 20 µM | recombinant SENP8 | Sentrin-specific protease 8 (Homo sapiens), Q96LD8 | 360,000 compounds, 0.64% hits; in the data active means inhibition mostly above about 40%, no sharp cut-off; inactive means mostly below about 27%
# Platelet DG rel: inhibitors of platelet dense granule secretion, primary screen, cell-based, MLPCN, human platelets. human platelet-rich plasma, SFLLRN dense granule ATP release, luminescence. inhibition, %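 (compounds screened at 7.5 µM in platelet-rich plasma)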. 300,000 compounds, 0.22% hits;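 active means mean replicate score, as percent of positive control, at or above 50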
# SENP7 block: SENP7 protease inhibitors, primary screen, biochemical, luminescence, uHTS; recombinant SENP7, Z-RLRGG-aminoluciferin luminescence, 40 min; inhibition, % at 5 µM; 330,000 compounds, 1.5% hits;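 active means inhibition above about 50% at the single test dose, limit read from the data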;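 further: plate controls were DMSO with enzyme for no effect and no enzyme buffer wells for full effect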
# Target sequence (Q9BQF6 706-1050 limits assumed): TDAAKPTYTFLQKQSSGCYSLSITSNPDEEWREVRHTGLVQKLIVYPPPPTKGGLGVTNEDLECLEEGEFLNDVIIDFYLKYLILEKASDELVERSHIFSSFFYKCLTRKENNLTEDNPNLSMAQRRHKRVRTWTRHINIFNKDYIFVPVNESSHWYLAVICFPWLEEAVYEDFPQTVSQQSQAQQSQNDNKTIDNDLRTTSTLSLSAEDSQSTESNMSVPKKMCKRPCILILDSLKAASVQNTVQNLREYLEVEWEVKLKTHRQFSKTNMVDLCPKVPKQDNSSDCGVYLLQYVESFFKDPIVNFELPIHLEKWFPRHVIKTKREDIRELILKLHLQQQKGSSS
# SENP1 FRET inh: human SENP1 catalytic domain inhibitors, primary screen, biochemical, FRET, uHTS | AID 624204, 2012 | 360,000 compounds, 0.21% hits | recombinant SENP1 catalytic domain, CyPet-SUMO1-YPet FRET cleavage | inhibition, % at 10 µM;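 active means inhibition at least 30% at 10 µM, raw YFP signal under a set limit, fluorescence ratio 0.5 to 1.5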;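 further: 0% = enzyme with DMSO and 100% = no enzyme wells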
#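 Test system: hSENP1 catalytic domain, recombinant; Amount: 20 pM final SENP1 enzyme; Medium: Tris pH 8 buffer plus EDTA, NaCl, BME, BSA, NP40, catalase; Schedule: 50 min enzyme reaction, room temperature, light-protected; Technique: FRET fluorescence in CFP and YFP emission channels; Controls: no-enzyme wells low, DMSO-plus-enzyme wells high control.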
# SENP6 inh: SENP6 protease inhibitors, primary screen, biochemical, luminescence, uHTS | Sentrin-specific protease 6 (Homo sapiens), Q9GZR1 | Recombinant SENP6 catalytic domain, aminoluciferin luminescence | inhibition, % at 10 µM | 330,000 compounds, 1.8% hits | AID 2599, 2010;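 active means inhibition above about 50% at the single tested dose, limit read from the data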;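 further: plate controls were DMSO wells with enzyme for no effect and DMSO wells lacking enzyme for full effect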
# SENP8 conf: SENP8 protease inhibitors, retest, confirmation, biochemical, luminescence, single concentration. Recombinant SENP8, Z-RLRGG-aminoluciferin luminescence, 60 min. inhibition, % at 12.5 µM. 6,200 compounds, 40% hits. shares compounds with SENP7 block;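 active means mean inhibition across replicates above about 50%, limit read from the data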
# SENP6 conf: SENP6 protease inhibitors, confirmation, biochemical, luminescence, single concentration; shares compounds with SENP7 block; recombinant SENP6, Z-RLRGG-aminoluciferin luminescence; inhibition, % at 12.5 µM; 6,200 compounds, 58% hits; AID 488915, 2010
# SENP7 confirm: SENP7 protease inhibitors, retest, confirmation, biochemical, luminescence, single concentration; shares compounds with SENP7 block; recombinant SENP7, Z-RLRGG-aminoluciferin luminescence, 40 min; inhibition, % at 12.5 µM; 6,200 compounds, 69% hits
# Casp3 SENP sel: caspase-3 protease inhibitors, confirmation, selectivity assay for SENP inhibitor project, biochemical, single concentration | inhibition, % at 12.5 µM | AID 488918, 2010 | 6,200 compounds, 60% hits | shares compounds with SENP7 block | purified caspase-3, Z-DEVD-aminoluciferin luminescence, 60 min;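 active means mean inhibition above about 50%, limit read from the data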;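 further: plate controls were enzyme with DMSO for no effect and wells without caspase-3 for full effect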
# Target sequence (P42574 28-227 limits assumed): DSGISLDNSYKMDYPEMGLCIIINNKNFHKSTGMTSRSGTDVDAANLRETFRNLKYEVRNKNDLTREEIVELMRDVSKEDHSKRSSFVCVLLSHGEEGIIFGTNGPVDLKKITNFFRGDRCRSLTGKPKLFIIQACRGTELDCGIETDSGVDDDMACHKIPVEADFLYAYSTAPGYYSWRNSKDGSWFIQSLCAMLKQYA
# Luc interf: luminescence interference (SENP counter-screen). shares compounds with SENP7 block. Pre-incubated SENP8/Z-RLRGG-aminoluciferin, luciferase luminescence interference. inhibition, % at 12.5 µM. 6,200 compounds, 39% hits. AID 488919;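 active means mean inhibition above about 50% when retested at one dose, limit read from the data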;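 further: plate controls were DMSO wells with completed reaction for no effect and substrate without enzyme for full effect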
# The depositor's hits bear a star; . = no result given. Hits are enriched below; roughly 2.6% of the tested compounds scored in any of these assays.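 How the source made its calls, unless noted: active means mean inhibition above about 50% in the one-dose retest (limit read from the data); inactive means the rest.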
SMILES,SENP8 block-1,SENP8 block-2,Platelet DG rel,SENP7 block,SENP1 FRET inh,SENP6 inh,SENP8 conf,SENP6 conf,SENP7 confirm,Casp3 SENP sel,Luc interf
N#Cc1c(-c2ccccc2Cl)noc1/C=C/Nc1ccc(C(=O)O)cc1,95*,-338,-1,69*,-51,95*,89*,97*,97*,84*,12
COc1ccc(NC(C)C(=O)N/N=C/c2ccccc2OCc2cccc(Br)c2)cc1 (stereo not drawn),2,20,2,93*,1,5,-13,-6,-9,7,-2
O=C(CCN1CCc2ccccc2CC1)c1ccc2c(c1)OCCO2,-6,20,4,-7,1,-6,.,.,.,.,.
O=C(Nc1cc(Cl)cc(Cl)c1)c1cccc(OC(F)F)c1,-1,24,10,14,0,54*,42,33,69*,8,10
O=C(CC(c1cccs1)S(=O)(=O)c1ccccc1)c1ccc(F)cc1 (stereo not drawn),23,2,18,30,0,52*,3,-2,9,5,8
CCOC(=O)c1ccc(N=Cc2nc(-c3ccccc3)oc2OC(C)=O)cc1,-13,-6,3,-8,-14,-35,.,.,.,.,.
COc1cc(C(=O)OCC(=O)N2CCC(C)CC2)cc2c1OCCO2,5,11,.,5,1,13,.,.,.,.,.
CCN1C(=O)CC2CCCC1C2 (stereo not drawn),.,9,.,.,-1,.,.,.,.,.,.
c1ccc(-c2csc(-c3ccncc3)n2)cc1,-15,-36,-11,-6,0,9,.,.,.,.,.
NS(=O)(=O)c1ccc(N/N=C2/CCCCC2C2CCCCC2)c([N+](=O)[O-])c1 (stereo not drawn),-9,33,-6,3,4,-26,.,.,.,.,.
CCc1ccc(NC(=O)Nc2ccon2)cc1,19,21,9,52*,0,23,42,35,70*,52*,44
O=C1NC[C@H](CCCCN2CCN(Cc3ccccc3)C(=O)C2=O)N(CCc2ccc(O)cc2)C1=O,.,11,.,.,2,.,.,.,.,.,.
COc1ccc(C(=O)O/N=C(\N)c2ccc(Cl)cc2)cc1,45,18,4,68*,4,58*,45,42,84*,72*,42
COc1ccc(C(=O)Nc2cc(OC)nc(OC)n2)cc1,74*,32,56*,83*,-1,87*,83*,83*,97*,92*,84*
CNS(=O)(=O)c1ccc(NC(=O)c2csc(C)c2)cc1,3,11,-5,1,1,11,.,.,.,.,.
COc1cccc(C(=O)Nc2ccc3[nH]ncc3c2)c1,16,15,9,6,0,17,.,.,.,.,.
COc1ccc(NC(=O)c2ccc(NC(=O)c3cccnc3)cc2)cc1,.,3,.,.,-11,.,.,.,.,.,.
Oc1ccc(N=Nc2n[nH]c(-c3ccccc3)n2)cc1,96*,20,24,98*,3,94*,98*,98*,102*,98*,98*
O=C(O/N=C1\CCCc2ccccc21)C1CC1,0,21,-1,2,3,8,.,.,.,.,.
CCN1CCC2(CC1)N=C(c1ccc(F)cc1)C(=S)N2C(=O)c1ccc(C(C)(C)C)cc1,2,19,1,5,2,-11,.,.,.,.,.
CC(=O)Nc1ccc(Nc2nc(Cl)nc(Nc3ccc(NC(C)=O)cc3)n2)cc1,-7,21,-5,-7,1,-6,.,.,.,.,.
COc1ccc(-c2cc3ccc(OC)cc3cn2)cc1,46,-474,.,84*,1,68*,5,17,59*,41,-4
Cc1cc(C)c2nc(NC(=O)c3ccc([N+](=O)[O-])o3)sc2c1,-7,-8,-1,10,6,-11,.,.,.,.,.
COc1ccc(C(=O)Nc2cccc(C)c2)cc1,78*,16,56*,90*,3,92*,84*,86*,99*,92*,85*
c1ccc(-c2nnc(-c3ccccn3)s2)nc1,83*,-20,-11,89*,2,90*,91*,93*,102*,96*,88*
SMILES,SENP8 block-1,SENP8 block-2,Platelet DG rel,SENP7 block,SENP1 FRET inh,SENP6 inh,SENP8 conf,SENP6 conf,SENP7 confirm,Casp3 SENP sel,Luc interf
CNc1nc(C)c(C(C)(C)C)s1,-2,-1,-7,-7,0,-21,.,.,.,.,.
Cc1cccc(NC(=O)Nc2ccc3c(c2)CCC3)c1,-11,4,4,62*,-1,34,3,-5,-1,18,-12
CCOC(=O)c1cc2ccc3ccccc3c2s1,7,-230,-22,47,3,58*,15,20,54*,23,24
Cc1cc(C)c(NC(=O)C2CCCCN2C)c(C)c1 (stereo not drawn),-2,14,-4,80*,1,-25,8,10,-3,2,-1
COc1ccc(/C(N)=N/OC(=O)Cc2ccc(C)cc2)cc1,0,26,7,5,1,-3,.,.,.,.,.
COc1ccccc1Oc1ccc(N/C=C/C(=O)c2ccco2)cc1,55*,-197,8,57*,-23,85*,88*,89*,100*,81*,76*
Cc1cccc(NC(=O)c2ccc(OC3CSC3)cc2)c1,91*,14,35,97*,0,94*,66*,89*,99*,93*,61*
Cn1c(=N)n(CC(=O)c2ccc(Br)cc2)c2ccccc21,1,14,-2,-5,2,31,.,.,.,.,.
CCc1cccc2c(C(=O)COC(=O)c3ccccc3)c[nH]c12,25,18,7,53*,2,60*,7,5,73*,23,46
CCN(CC)CCNc1ccc(CO)c2sc3ccccc3c(=O)c12,8,15,-2,6,22,15,.,.,.,.,.
COc1ccc(NC(=S)NC(=O)c2cccnc2)cc1,1,16,0,4,0,-2,.,.,.,.,.
